Source: PubChem BioAssay
T cruzi growth-1 – inhibitors of T. cruzi proliferation | T. cruzi beta-gal in NIH3T3, GalScreen luminescence, 90 h | 5.9% of 77,000 active | inhibition, % at 8.34 µM | AID 624255;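 active = mean inhibition above about 93%, with at least 55% of replicates each passing it, limit read from the data, passing the limit was not always enough; inconclusive = only one of those two conditions holds; inactive = neither condition holds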
KDM4C inh – inhibitors of human demethylase GASC-1 KDM4C; 0.15% of 96,000 active; GST-KDM4C 2-372, H3K9me3 peptide, LANCE TR-FRET; inhibition, % at 12.5 µM; AID 720574;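 active = mean replicate inhibition above about 25%, with at least 55% of replicates also reaching it, limit read from the data, passing the limit was not always enough; inconclusive = only one of those two conditions met; inactive = neither condition met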
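System: N-terminal GST-fused human GASC-1 (KDM4C) fragment, residues 2-372 / Amount: 10 nM GST-KDM4C in enzyme reaction / Also added: H3K9me3 peptide with Fe(II)/2OG / Times: 30 min demethylation and 1 h detection at room temperature / Signal: LANCE TR-FRET / Read-out basis: Fall in 671/618 emission ratio as inhibition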
IDH1 R132H inh – blocks human IDH1 R132H reductase activity; 0.18% of 70,000 active; inhibition, % at 10 µM; diaphorase/resazurin fluorescence, 60 min; in the data active = inhibition above about 34%; inconclusive = no clear call, values can overlap the other calls; inactive = below about 11%;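 also: 0% = DMSO and 100% = no enzyme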
Target sequence (O75874 whole entry R132H): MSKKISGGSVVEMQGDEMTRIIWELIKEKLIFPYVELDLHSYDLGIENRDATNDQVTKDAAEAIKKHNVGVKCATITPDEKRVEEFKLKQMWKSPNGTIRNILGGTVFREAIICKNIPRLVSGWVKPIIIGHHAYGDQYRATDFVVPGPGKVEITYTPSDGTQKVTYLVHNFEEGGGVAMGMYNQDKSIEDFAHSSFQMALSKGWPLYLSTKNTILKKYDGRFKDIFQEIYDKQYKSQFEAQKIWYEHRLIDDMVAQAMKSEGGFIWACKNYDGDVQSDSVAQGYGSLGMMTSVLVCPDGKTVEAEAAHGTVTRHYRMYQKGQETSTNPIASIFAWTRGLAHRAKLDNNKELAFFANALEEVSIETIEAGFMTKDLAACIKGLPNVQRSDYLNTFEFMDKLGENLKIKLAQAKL
T cruzi growth-2 – Trypanosoma cruzi proliferation inhibition | shares compounds with T cruzi growth-1 | T. cruzi beta-gal in NIH3T3, GalScreen luminescence, 90 h | inhibition, % at 8.35 µM | 72% of 5,600 active | AID 651739;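 active = mean replicate inhibition above about 95% and at least 55% of replicates individually reaching it, limit read from the data; inconclusive = only one of the two criteria is met; inactive = neither criterion is met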
T cruzi growth-3 – blocks T. cruzi growth in NIH3T3 host cells | shares compounds with T cruzi growth-1 | T. cruzi beta-gal in NIH3T3, GalScreen luminescence, 90 h | inhibition, % at 2.09 µM | 21% of 5,600 active | AID 651740;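 active = mean inhibition above about 95%, with at least 55% of replicates also reaching it, limit read from the data; inconclusive = meets just one of the two conditions; inactive = meets neither condition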;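 also: plate controls were neutral control median for no effect and positive control median for full effect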
3T3 cytotox – NIH/3T3 (mouse) viability loss; shares compounds with T cruzi growth-1; NIH/3T3 viability, CellTiter-Glo ATP luminescence, 90 h; cytotoxicity (signal decrease), % at 8.35 µM; 14% of 5,600 active;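 active = mean signal decrease across replicates above about 35% based on untreated-well scatter, with enough replicates individually passing, limit read from the data; inconclusive = no rule stated though some were filed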;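 also: 0% = median of neutral control wells and 100% = median of positive control wells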
3T3 cytotox 2 – cytotoxicity in mouse NIH/3T3 fibroblasts; inhibition, % at 24.9 µM; NIH/3T3 viability, CellTiter-Glo ATP luminescence, 90 h; shares compounds with T cruzi growth-1; 56% of 5,600 active;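 active = mean loss of cell viability signal at or above a set limit, and enough replicates individually reaching it; inconclusive = meets only the mean limit or only the replicate share; inactive = meets neither condition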;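 also: 0% = median of neutral control wells and 100% = median of positive control wells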
* = called active by the depositor; u = inconclusive; x = not tested or not shown; ! = not active in a repeat. Many of the other results were omitted from the sample, so hits are more common in it than they were.

SMILES	T cruzi growth-1	KDM4C inh	IDH1 R132H inh	T cruzi growth-2	T cruzi growth-3	3T3 cytotox	3T3 cytotox 2
CS(=O)(=O)N(CC(=O)Nc1cc(Cl)cc(Cl)c1)c1cccc(Cl)c1	x	x	0	x	x	x	x
Cc1ccc(-c2ccc([C@H]3[C@H]4CN(C(=O)c5ccc(F)cc5)CCCCN4[C@H]3CO)cc2)cc1	102*	-1	x	103*	32	16	103*
CCNC(=O)[C@@H]1[C@@H](CO)[C@@H]2Cn3c(cccc3=O)[C@@H]2N1C(=O)CC1CC1	8	13	x	x	x	x	x
O=C(Nc1ccccc1F)N[C@@H]1CC[C@@H](CCNS(=O)(=O)c2ccccc2)O[C@H]1CO	-19	-1	0	x	x	x	x
Cc1ccc(-c2ccc3c(c2)O[C@H](CN(C)C(=O)C2CCCCC2)[C@H](C)CN([C@@H](C)CO)S3(=O)=O)cc1	118*	-2	-5	95	73	50*	106*
COc1cccc(-c2ccc3n(c2=O)C[C@@H]2[C@@H](CO)[C@H](C(=O)N(C)C)N(CC4CC4)[C@H]32)c1	104*	4	x	107*	18	12	u
CC=Cc1ccc2n(c1=O)C[C@H]1[C@H](CO)[C@@H](C(=O)Nc3ccc(-c4ccccc4)cc3)N(C)[C@@H]21 (mixture of isomers)	90	1	x	x	x	x	x
O=S(=O)(c1ccccc1)N1CCCCN2[C@H](C1)[C@@H](c1ccc(C#Cc3cccnc3)cc1)[C@@H]2CO	u	4	x	u	46	0	24
Cc1cccc(-c2ccc([C@@H]3[C@H](CO)N4CCCCN(C(=O)c5ccncc5)C[C@@H]34)cc2)c1	16	1	x	x	x	x	x
CC(C)NC(=O)N(C)C[C@@H]1Oc2c(NC(=O)Nc3cccc4ccccc34)cccc2C(=O)N([C@@H](C)CO)C[C@@H]1C	86	0	x	x	x	x	x
C[C@@H]1CN([C@@H](C)CO)S(=O)(=O)c2ccc(C#CC3CC3)cc2O[C@H]1CN(C)Cc1cccnc1	x	0	x	x	x	x	x
C[C@@H]1CN([C@@H](C)CO)C(=O)c2cc(NC(=O)Cc3ccccc3)ccc2O[C@@H](C)CCCCO[C@@H]1CN(C)C(=O)Cc1ccccc1	16	1	-6	x	x	x	x
COc1cccc(-c2ccc3c(c2)[C@@H]2[C@@H](CCN2C(=O)C2CCCC2)[C@H](CO)N3)c1	x	-3	x	x	x	x	x
Cc1ccc(S(=O)(=O)Nc2cccc3c2O[C@H](CN(C)C(=O)Nc2ccc(F)cc2)[C@H](C)CN([C@H](C)CO)C3=O)cc1	49	0	x	x	x	x	x
CN(C)C(=O)c1cccc(-c2ccc([C@@H]3[C@@H](CO)N4CCCCN(CCC(F)(F)F)C[C@@H]34)cc2)c1	58	2	x	x	x	x	x
O=C(NC[C@@H]1[C@H](c2ccccc2)[C@H](CO)N1C(=O)C1CCC1)NC1CCCC1	3	1	x	x	x	x	x
C[C@H](CO)N1C[C@H](C)[C@H](CN(C)S(=O)(=O)c2ccccc2)Oc2ncc(/C=C/c3ccccc3)cc2C1=O	113*!	-3	-2	u	78	13	71*
N#C[C@@H]1N[C@@H](CO)[C@H]1c1ccc(C#Cc2ccc(F)cc2)cc1	u	-3	x	92	32	-31	11
Cc1ccc(S(=O)(=O)Nc2ccc3c(c2)C(=O)N([C@@H](C)CO)C[C@@H](C)[C@H](CN(C)S(=O)(=O)c2cccs2)OCCCC[C@H](C)O3)cc1	x	4	-2	x	x	x	x
COc1ccc2c3c([nH]c2c1)[C@H](CO)N(S(C)(=O)=O)CC31CCN(Cc2cccc(F)c2)CC1	x	0	x	x	x	x	x
COc1ccc(S(=O)(=O)N2CCCCN3[C@H](CO)[C@@H](c4ccc(C5=CCCC5)cc4)[C@@H]3C2)cc1	78	1	x	x	x	x	x
Cc1ccc(-c2ccc([C@H]3[C@@H](CO)N4CCCCN(C(=O)c5ccc(F)cc5)C[C@H]34)cc2)cc1	103*	-2	x	106*	101*	46*	104*
CCC(=O)N1CCCCN2[C@@H](CO)[C@@H](c3ccc(C#Cc4ccccc4)cc3)[C@@H]2C1	106*	-1	x	104*	82	24	104*
